Source: ChEMBL document CHEMBL1135298, “Induction of apoptosis by aryl-substituted diamines: role of aromatic group substituents and distance between nitrogens” (Bioorg Med Chem Lett, 2002)

Legend:
MDA-MB-231 [1] = assay: Inhibition of human breast cancer cell line MDA-MB-231 growth; format: functional, cell-based
PC-3 [2] = assay: Inhibition of human prostate cancer cell line PC-3 growth; format: functional, cell-based
Nucleic Acid [3] = assay: ability to interact with DNA was assessed by a DNA/ethidium bromide dye displacement assay, expressed as DC50 for polydAdT; format: nucleic-acid assay
How it was run: (§1)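 Ethidium displacement run by an adapted literature method: 2.5 µM polydAdT with 1.5 µM ethidium bromide in 3.75 mM Tris/NaCl, pH 8.0. Compound added to the DNA–dye complex; DC50 reported.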

MDA-MB-231 [4] = assay: Compound was evaluated for cytotoxic activity against human breast cancer cell line MDA-MB-231; format: functional, cell-based
How it was run: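 MDA-MB-231 grown in medium with 1 mM aminoguanidine, 50 U/mL penicillin, 50 µg/mL streptomycin, 10% FBS and 2 mM L-glutamine. Drug added 24 h after plating, cells grown a further 72 h. Cell number by MTS; IC50 (µM), some values as mean ± error (n).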

A-375 = assay: Compound was evaluated for cytotoxic activity against human melanoma cell line A375; format: functional, cell-based
How it was run: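 A375 melanoma medium contained 1 mM aminoguanidine, penicillin/streptomycin, 10% FBS, 1 mM sodium pyruvate and 2 mM L-glutamine.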

PC-3 [5] = assay: Compound was evaluated for cytotoxic activity against human prostate cancer cell line PC-3; format: functional, cell-based
SK-OV-3 = assay: Compound was evaluated for cytotoxic activity against human ovarian cancer cell line SK-OV-3; format: functional, cell-based
How it was run: (§2)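 SK-OV-3, Mes-SA and multidrug-resistant Mes-SA/Dx5 cultured in McCoy's 5A with 1 mM aminoguanidine, penicillin/streptomycin and 10% FBS.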

T47D = assay: Compound was evaluated for cytotoxic activity against the following human cancer cell Breast cancer cell line T47 D; format: functional, cell-based
How it was run: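 T47.D in RPMI 1640 with 1 mM aminoguanidine, penicillin/streptomycin, 10% FBS, 1 mM sodium pyruvate, 2 mM L-glutamine and 0.4% insulin.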

MES-SA = assay: Compound was evaluated for cytotoxic activity against the following human cancer cell Uterine cancer cell line Mes-SA; format: functional, cell-based; how it was run: as §2
SK-MEL-5 = assay: Compound was evaluated for cytotoxic activity against human melanoma cell line SK-Mel-5; format: functional, cell-based
How it was run: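 SK-Mel-5 maintained in EMEM supplemented with 1 mM aminoguanidine, 50 U/mL penicillin, 50 µg/mL streptomycin and 10% FBS.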

Nucleic Acid [6] = assay: Ability to interact with DNA was assessed by a DNA/ethidium bromide dye displacement assay, expressed as DC50 for polydAdT; format: nucleic-acid assay; how it was run: as §1
[7] = system: Mes-SA/Dx5 (Homo sapiens); assay: Compound was evaluated for cytotoxic activity against the following human cancer cell MDR Uterine cancer cell line Mes-SA/Dx5

Compound | IC50 (MDA-MB-231 [1]) [µM] | IC50 (PC-3 [2]) [µM] | also measured
CN(C)c1ccc(CNCCCCNCc2ccc(N(C)C)cc2)cc1 | 197 | 56 | –
c1ccc2c(CNCCCCNCc3c[nH]c4ccccc34)c[nH]c2c1 | 77 | 51 | –
Cn1cc(NC(=O)c2cc(NC(=O)c3cc(NC=O)cn3C)cn2C)cc1C(=O)NCCC(=N)N [STALLIMYCIN] | – | – | DC50 (Nucleic Acid [3]): 44 µM
NCCCCNCc1ccccc1 | > 300 | 211 | –
c1ccc2c(CNCCCNCc3cccc4ccccc34)cccc2c1 | 5.1 | 4.3 | –
c1ccc(-c2ccc(CNCCCCNCc3ccc(-c4ccccc4)cc3)cc2)cc1 | – | – | IC50 (MDA-MB-231 [4]): 1920 nM; IC50 (A-375): 590 nM; IC50 (PC-3 [5]): 770 nM; IC50 (SK-OV-3): 740 nM
COc1ccc(CNCCCCNCc2ccc(OC)cc2)cc1 | 21 | 6 | –
c1ccc2c(CNCc3ccc(CNCc4cccc5ccccc45)cc3)cccc2c1 | 7 | 14 | –
O=C1c2cccc3cccc(c23)C(=O)N1CCNCCCNCCN1C(=O)c2cccc3cccc(c23)C1=O [ELINAFIDE] | 0.06 | 0.07 | –
NCCCCNCc1ccc([N+](=O)[O-])cc1 | 201 | 50 | –
c1ccc2c(CCNCCCCNCCc3cccc4ccccc34)cccc2c1 | 25 | 37 | –
c1ccc2c(CNCCCCCNCc3cccc4ccccc34)cccc2c1 | 8.3 | 6.5 | –
c1cc(CNCc2cccc3ccccc23)cc(CNCc2cccc3ccccc23)c1 | 19 | 20 | –
[N-]=[N+]=Nc1cccc(CNCCCCNCc2cccc(N=[N+]=[N-])c2)c1 | 19 | 15 | –
c1cc2c(cc1CNCCCCNCc1ccc3c(c1)OCO3)OCO2 | 70 | 56 | –
O=[N+]([O-])c1ccc(CNCCCCNCc2ccc([N+](=O)[O-])cc2)cc1 | 205 | 143 | –
Nc1cccc(CNCCCCNCc2cccc(N)c2)c1 | > 300 | > 300 | –
c1ccc2c(CNCCCCNCc3ccnc4ccccc34)ccnc2c1 | 9.4 | 8.4 | –

Compound | IC50 (MDA-MB-231 [1]) [µM] | IC50 (PC-3 [2]) [µM] | also measured
Clc1ccc(CNCCCCNCc2ccc(Cl)c(Cl)c2)cc1Cl | 65 | 20 | –
O=[N+]([O-])c1cccc(CNCCCCNCc2cccc([N+](=O)[O-])c2)c1 | 18 | 9 | –
N#Cc1ccc(CNCCCCNCc2ccc(C#N)cc2)cc1 | 84 | 22 | –
COc1ccc(CNCCCCNCc2ccc(OC)c3ccccc23)c2ccccc12 | 2.8 | 3.2 | –
c1ccc(-c2ccc(CNCCCNCc3ccc(-c4ccccc4)cc3)cc2)cc1 | 2 | 0.8 | –
c1ccc2c(CNCCCCNCc3c4ccccc4cc4ccccc34)c3ccccc3cc2c1 | 3.5 | 2.7 | –
c1ccc2c(CNCCCCNCc3cccc4ccccc34)cccc2c1 | – | – | IC50 (T47D): 6.5 µM; IC50 (MDA-MB-231 [4]): 9100 nM; IC50 (MES-SA): 10.1 µM; IC50 (A-375): 5400 nM; IC50 (PC-3 [5]): 10000 nM; IC50 (SK-MEL-5): 4600 nM; IC50 (SK-OV-3): 8500 nM; DC50 (Nucleic Acid [6]): 8.7 µM; IC50 [7]: 7.2 µM
O=[N+]([O-])c1ccccc1CNCCCCNCc1ccccc1[N+](=O)[O-] | 62 | 23 | –
COc1cc(CNCCCCNCc2cc(OC)c(OC)c(OC)c2)cc(OC)c1OC | 58 | 58 | –
c1ccc2cc(CNCCCCNCc3ccc4ccccc4c3)ccc2c1 | 2.1 | 2.5 | –
c1ccc2c(c1)Cc1cc(CNCCCCNCc3ccc4c(c3)Cc3ccccc3-4)ccc1-2 | 6.6 | 1.85 | –
N#Cc1cccc(CNCCCCNCc2cccc(C#N)c2)c1 | 42 | 10 | –
CC(CCC(C)NCc1cccc2ccccc12)NCc1cccc2ccccc12 (stereo not given) | 5 | 7 | –
c1ccc(-c2ccc(CNCCCCCNCc3ccc(-c4ccccc4)cc3)cc2)cc1 | 1.3 | 0.48 | –
Nc1ccccc1CNCCCCNCc1ccccc1N | 146 | 98 | –
c1ccc(N(c2ccccc2)c2ccc(CNCCCCNCc3ccc(N(c4ccccc4)c4ccccc4)cc3)cc2)cc1 | – | – | IC50 (T47D): 0.65 µM; DC50 (Nucleic Acid [3]): 9.4 µM; IC50 (MDA-MB-231 [4]): 620 nM; IC50 (MES-SA): 0.64 µM; IC50 (A-375): 400 nM; IC50 (PC-3 [5]): 600 nM; IC50 (SK-MEL-5): 940 nM; IC50 (SK-OV-3): 680 nM; IC50 [7]: 0.61 µM
NCCCCNCc1cccc2ccccc12 | > 300 | 211 | –
